Source: ChEMBL document CHEMBL2176955, “Discovery of the macrocycle 11-(2-pyrrolidin-1-yl-ethoxy)-14,19-dioxa-5,7,26-triaza-tetracyclo[19.3.1.1(2,6).1(8,12)]heptacosa-1(25),2(26),3,5,8,10,12(27),16,21,23-decaene (SB1518), a potent Janus kinase 2/fms-like tyrosine kinase-3 (JAK2/FLT3) inhibitor for the treatment of myelofibrosis and …” (J Med Chem, 2011)
≈ marks a conversion by molar mass, not a printed value.

Legend:
[1] = biological target: Non-receptor tyrosine-protein kinase TYK2 (Homo sapiens, UniProt P29597); assay: Inhibition of recombinant TYK2
[2] = biological target: T1, Tyrosine-protein kinase JAK3 (Homo sapiens, UniProt P52333); assay: Inhibition of recombinant JAK3 using Poly (Glu,Ala,Tyr) as substrate after 2 hrs by luminescence assay
T1 sequence (P52333 whole entry): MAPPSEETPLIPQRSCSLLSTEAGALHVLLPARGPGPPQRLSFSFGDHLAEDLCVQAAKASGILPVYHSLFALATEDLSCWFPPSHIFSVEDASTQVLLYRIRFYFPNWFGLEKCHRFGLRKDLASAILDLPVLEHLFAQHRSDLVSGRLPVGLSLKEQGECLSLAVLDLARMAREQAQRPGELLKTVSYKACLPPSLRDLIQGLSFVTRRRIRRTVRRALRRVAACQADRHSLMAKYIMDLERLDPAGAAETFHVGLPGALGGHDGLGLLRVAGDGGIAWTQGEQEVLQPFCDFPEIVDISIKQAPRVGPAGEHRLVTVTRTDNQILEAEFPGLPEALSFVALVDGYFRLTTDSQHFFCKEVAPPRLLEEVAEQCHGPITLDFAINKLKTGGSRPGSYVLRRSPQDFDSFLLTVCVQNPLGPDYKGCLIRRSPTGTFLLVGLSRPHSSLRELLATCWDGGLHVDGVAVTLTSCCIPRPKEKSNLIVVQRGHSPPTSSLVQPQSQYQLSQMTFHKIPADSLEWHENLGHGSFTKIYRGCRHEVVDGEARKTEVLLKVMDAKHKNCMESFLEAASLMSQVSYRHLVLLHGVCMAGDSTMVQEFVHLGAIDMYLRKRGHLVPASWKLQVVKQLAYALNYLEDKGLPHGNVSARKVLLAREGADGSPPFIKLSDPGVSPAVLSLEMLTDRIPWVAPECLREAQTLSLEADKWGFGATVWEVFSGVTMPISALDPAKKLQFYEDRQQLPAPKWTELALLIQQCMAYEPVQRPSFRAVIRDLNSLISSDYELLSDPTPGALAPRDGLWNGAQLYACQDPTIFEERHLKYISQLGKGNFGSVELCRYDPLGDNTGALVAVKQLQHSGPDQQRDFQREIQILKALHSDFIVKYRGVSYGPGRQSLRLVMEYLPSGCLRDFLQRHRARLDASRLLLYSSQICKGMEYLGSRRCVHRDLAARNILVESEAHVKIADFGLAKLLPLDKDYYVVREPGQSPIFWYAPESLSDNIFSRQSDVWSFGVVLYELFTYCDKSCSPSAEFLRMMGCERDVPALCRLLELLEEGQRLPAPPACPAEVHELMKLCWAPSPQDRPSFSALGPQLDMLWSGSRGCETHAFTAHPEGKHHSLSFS

[3] = biological target: Tyrosine-protein kinase JAK1 (Homo sapiens, UniProt P23458); assay: Inhibition of recombinant JAK1 using Poly (Glu,Ala,Tyr) as substrate after 2 hrs by luminescence assay
In short: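 Luciferase-coupled ATP-depletion luminescence assay in 50 mM Hepes pH 7.5 with MgCl₂, MnCl₂, BGP, DTT and orthovanadate, 2 h at room temperature. Conditions per target: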

[4] = biological target: Tyrosine-protein kinase JAK2 (Homo sapiens, UniProt O60674); assay: Inhibition of recombinant JAK2 using Poly (Glu,Ala,Tyr) as substrate after 2 hrs by luminescence assay
[5] = biological target: Cyclin-dependent kinase 2/cyclin A (Homo sapiens, UniProt P24941); assay: Inhibition of recombinant CDK2/Cyclin A using RbinG as substrate after 2 hrs by luminescence assay; format: protein-complex assay
physchem = conditions: phosphate buffer saline, pH 7
[6] = biological target: T2, Receptor-type tyrosine-protein kinase FLT3 (Homo sapiens, UniProt P36888); assay: Inhibition of recombinant FLT3 using Poly (Glu,Tyr) as substrate after 2 hrs by luminescence assay
T2 sequence (P36888 whole entry): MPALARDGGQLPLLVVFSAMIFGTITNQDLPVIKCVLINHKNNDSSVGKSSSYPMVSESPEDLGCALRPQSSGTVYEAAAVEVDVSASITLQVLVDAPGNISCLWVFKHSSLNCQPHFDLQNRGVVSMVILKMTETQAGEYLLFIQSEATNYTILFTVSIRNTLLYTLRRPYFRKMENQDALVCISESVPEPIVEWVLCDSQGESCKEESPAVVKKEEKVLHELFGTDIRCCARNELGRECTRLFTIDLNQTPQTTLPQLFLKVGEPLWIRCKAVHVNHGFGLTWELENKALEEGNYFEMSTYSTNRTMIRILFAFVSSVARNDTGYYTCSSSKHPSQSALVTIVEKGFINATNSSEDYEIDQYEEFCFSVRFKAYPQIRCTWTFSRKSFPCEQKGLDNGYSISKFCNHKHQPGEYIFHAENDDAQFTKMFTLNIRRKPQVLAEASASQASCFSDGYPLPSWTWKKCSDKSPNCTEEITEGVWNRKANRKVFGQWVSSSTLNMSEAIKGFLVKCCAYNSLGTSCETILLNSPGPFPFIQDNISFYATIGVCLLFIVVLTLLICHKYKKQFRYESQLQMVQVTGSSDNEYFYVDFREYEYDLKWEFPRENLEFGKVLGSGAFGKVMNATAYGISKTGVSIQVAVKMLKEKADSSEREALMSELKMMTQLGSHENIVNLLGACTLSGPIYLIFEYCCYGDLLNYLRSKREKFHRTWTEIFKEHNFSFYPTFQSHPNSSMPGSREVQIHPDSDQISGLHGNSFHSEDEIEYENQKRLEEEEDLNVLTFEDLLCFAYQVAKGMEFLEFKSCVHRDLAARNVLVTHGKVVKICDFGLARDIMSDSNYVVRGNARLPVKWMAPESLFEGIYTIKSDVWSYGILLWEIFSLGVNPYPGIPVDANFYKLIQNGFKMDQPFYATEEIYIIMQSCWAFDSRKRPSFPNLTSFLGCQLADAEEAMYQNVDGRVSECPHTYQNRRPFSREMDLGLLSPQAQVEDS

Sequence of Tyrosine-protein kinase JAK1 (P23458 whole entry): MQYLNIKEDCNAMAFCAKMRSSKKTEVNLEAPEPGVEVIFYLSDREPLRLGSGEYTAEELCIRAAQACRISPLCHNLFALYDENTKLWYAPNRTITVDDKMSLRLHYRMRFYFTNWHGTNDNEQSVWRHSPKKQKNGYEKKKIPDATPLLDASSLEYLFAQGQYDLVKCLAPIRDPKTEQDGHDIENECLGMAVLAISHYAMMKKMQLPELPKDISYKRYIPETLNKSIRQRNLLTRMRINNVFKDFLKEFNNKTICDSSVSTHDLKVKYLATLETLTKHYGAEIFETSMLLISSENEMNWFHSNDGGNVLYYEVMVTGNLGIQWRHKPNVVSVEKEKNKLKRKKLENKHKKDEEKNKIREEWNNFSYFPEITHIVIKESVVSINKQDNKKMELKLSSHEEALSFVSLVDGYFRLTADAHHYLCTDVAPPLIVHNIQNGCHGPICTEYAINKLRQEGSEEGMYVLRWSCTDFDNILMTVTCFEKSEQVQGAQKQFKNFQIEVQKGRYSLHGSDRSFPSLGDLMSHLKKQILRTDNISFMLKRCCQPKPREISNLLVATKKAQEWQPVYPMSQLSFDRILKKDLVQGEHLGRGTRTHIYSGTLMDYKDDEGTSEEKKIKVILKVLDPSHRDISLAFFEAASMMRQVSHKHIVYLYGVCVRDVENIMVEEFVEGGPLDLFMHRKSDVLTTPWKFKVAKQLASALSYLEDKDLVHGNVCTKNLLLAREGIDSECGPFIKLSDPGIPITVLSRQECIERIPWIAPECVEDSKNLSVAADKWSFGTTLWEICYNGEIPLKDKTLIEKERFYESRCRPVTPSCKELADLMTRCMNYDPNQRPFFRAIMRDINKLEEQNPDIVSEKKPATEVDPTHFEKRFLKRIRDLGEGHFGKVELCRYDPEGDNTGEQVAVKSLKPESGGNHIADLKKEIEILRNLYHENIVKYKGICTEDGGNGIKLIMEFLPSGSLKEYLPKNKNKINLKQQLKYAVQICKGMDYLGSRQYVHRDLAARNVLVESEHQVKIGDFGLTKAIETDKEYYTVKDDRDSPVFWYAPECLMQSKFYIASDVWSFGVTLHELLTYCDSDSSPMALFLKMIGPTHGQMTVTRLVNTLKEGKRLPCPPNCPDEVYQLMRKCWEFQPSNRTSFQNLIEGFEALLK
Sequence of Non-receptor tyrosine-protein kinase TYK2 (P29597 whole entry): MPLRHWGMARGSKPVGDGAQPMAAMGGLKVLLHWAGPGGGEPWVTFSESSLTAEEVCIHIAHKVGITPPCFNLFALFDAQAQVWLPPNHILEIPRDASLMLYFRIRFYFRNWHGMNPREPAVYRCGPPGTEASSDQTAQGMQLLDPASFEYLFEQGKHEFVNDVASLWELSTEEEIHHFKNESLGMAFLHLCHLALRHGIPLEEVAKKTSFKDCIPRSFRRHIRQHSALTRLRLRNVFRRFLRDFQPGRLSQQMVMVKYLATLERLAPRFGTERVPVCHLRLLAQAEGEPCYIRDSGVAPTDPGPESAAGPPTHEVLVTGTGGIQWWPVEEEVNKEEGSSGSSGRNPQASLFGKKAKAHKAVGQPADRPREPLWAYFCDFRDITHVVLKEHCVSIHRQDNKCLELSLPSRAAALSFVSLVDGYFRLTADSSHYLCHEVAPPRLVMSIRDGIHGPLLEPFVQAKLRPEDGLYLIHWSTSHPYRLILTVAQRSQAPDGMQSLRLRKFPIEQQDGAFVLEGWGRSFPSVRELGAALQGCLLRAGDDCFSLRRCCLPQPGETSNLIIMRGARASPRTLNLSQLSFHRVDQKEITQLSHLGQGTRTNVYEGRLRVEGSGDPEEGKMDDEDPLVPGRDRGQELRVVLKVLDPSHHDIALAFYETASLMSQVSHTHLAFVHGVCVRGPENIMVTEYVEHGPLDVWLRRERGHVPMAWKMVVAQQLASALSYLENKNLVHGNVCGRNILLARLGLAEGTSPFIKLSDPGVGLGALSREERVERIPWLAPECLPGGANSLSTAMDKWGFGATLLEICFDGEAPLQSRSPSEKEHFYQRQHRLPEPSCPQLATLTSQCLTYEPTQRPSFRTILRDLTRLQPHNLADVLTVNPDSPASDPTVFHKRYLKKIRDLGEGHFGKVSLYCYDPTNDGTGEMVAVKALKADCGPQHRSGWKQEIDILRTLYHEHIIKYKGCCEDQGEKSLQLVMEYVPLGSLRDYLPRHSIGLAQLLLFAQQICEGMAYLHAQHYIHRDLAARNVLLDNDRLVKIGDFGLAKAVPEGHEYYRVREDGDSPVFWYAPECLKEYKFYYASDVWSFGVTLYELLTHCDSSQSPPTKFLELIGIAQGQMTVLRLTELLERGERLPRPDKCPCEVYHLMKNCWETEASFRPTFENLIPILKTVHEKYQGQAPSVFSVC
Sequence of Tyrosine-protein kinase JAK2 (O60674 whole entry): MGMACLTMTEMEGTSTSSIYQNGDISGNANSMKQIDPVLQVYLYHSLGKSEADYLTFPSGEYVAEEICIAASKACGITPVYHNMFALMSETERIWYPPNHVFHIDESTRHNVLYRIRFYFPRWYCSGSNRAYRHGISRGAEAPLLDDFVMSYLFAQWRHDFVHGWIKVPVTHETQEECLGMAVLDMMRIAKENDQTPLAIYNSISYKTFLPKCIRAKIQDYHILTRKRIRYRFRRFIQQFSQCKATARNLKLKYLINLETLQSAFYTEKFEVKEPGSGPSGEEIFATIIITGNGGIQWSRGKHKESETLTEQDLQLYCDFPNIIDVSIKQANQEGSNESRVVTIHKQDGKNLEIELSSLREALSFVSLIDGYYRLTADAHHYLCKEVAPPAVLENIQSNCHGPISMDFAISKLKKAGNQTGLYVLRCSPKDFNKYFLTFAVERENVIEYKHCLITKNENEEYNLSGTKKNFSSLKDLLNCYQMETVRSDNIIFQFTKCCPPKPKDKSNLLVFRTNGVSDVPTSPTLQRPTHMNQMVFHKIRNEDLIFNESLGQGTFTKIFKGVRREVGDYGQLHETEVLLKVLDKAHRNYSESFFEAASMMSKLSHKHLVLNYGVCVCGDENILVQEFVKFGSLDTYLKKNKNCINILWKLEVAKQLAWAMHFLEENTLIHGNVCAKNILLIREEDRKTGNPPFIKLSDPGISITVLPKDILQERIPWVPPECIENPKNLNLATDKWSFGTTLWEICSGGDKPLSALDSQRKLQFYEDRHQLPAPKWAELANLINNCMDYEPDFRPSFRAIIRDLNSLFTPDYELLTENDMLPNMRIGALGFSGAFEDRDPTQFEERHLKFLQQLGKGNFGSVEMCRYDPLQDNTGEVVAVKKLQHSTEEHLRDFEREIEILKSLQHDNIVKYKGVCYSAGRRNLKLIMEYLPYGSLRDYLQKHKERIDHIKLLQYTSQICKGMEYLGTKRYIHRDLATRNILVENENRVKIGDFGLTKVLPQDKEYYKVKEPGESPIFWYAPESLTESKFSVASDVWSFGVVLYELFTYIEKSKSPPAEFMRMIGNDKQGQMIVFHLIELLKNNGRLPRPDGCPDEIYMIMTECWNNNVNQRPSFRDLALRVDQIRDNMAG

| SMILES | IC50 [1] [nM] | IC50 [2] [nM] | IC50 [3] [nM] | IC50 [4] [nM] | IC50 [5] [nM] | solubility (physchem) [µg/mL] | IC50 [6] [nM] |
| --- | --- | --- | --- | --- | --- | --- | --- |
| C1=CCOCc2cccc(c2)-c2ccnc(n2)Nc2cc(cc(OCCN3CCCC3)c2)COC1 (mixture of isomers) | 80 | 830 | 2100 | 48 | 570 | 145 | 22 |
| COc1ccc2cc1COCC=CCOCc1cccc(c1)-c1ccnc(n1)N2 (mixture of isomers) | 210 | 1200 | 1900 | 70 | 860 | – | 190 |
| Fc1ccc2cc1COCC=CCOCc1cc(ccc1OCCN1CCCC1)Nc1nccc-2n1 (mixture of isomers) | – | 720 | 4600 | 25 | 3250 | – | 40 |
| C1=CCOCc2cc(ccc2N2CCOCC2)Nc2nccc(n2)-c2cccc(c2)COC1 (mixture of isomers) | 160 | – | 8700 | 60 | > 10000 | – | 32 |
| Oc1ccc2cc1COCC=CCOCc1cccc(c1)-c1ccnc(n1)N2 (mixture of isomers) | 170 | 1100 | 400 | 53 | 210 | – | 170 |
| O=C1CCN(CCOc2ccc3cc2COCC=CCOCc2cccc(c2)-c2ccnc(n2)N3)C1 (mixture of isomers) | 140 | 380 | 940 | 22 | 5800 | – | 67 |
| Nc1cc2cc(c1)Nc1nccc(n1)-c1cccc(c1)COCC=CCOC2 (mixture of isomers) | – | – | – | 35 | 240 | 25 | 52 |
| CN1CCN(c2ccc3cc2COCC=CCOCc2cccc(c2)-c2ccnc(n2)N3)CC1 (mixture of isomers) | 190 | – | 3600 | 41 | > 10000 | 26.4 | 30 |
| OCCN1CCN(c2ccc3cc2COCC=CCOCc2cccc(c2)-c2ccnc(n2)N3)CC1 | 160 | 2500 | 3100 | 84 | 3700 | 150 (≈ 308 µM) | 70 |
| COc1ccc2cc1COCC=CCCOc1cccc(c1)-c1ccnc(n1)N2 (mixture of isomers) | 150 | – | 3000 | 130 | > 10000 | – | 310 |
| O=C1CCCN1CCOc1ccc2cc1COCC=CCOCc1cccc(c1)-c1ccnc(n1)N2 (mixture of isomers) | 180 | 500 | 1300 | 22 | 9400 | – | 140 |
| CN(C)CCN(C)c1ccc2cc1COCC=CCOCc1cccc(c1)-c1ccnc(n1)N2 (mixture of isomers) | 71 | – | 3600 | 77 | 88 | 171 | 31 |
| C1=CCOc2cccc(c2)Nc2nccc(n2)-c2cccc(c2)OCC1 (mixture of isomers) | 70 | > 10000 | > 10000 | 230 | 330 | < 10 | 880 |
| Fc1cnc2nc1-c1cccc(c1)COCC=CCOCc1cc(ccc1OCCN1CCCC1)N2 (mixture of isomers) | 140 | 1000 | 830 | 17 | 1550 | – | 15 |
| ClCCOc1ccc2cc1COCC=CCOCc1cccc(c1)-c1ccnc(n1)N2 (mixture of isomers) | 470 | > 10000 | > 10000 | 220 | > 10000 | – | 76 |
| C1=CCOCc2cccc(c2)-c2ccnc(n2)Nc2cc(cc(OCCN3CCOCC3)c2)COC1 (mixture of isomers) | 81 | 3300 | 2400 | 96 | 2700 | 40 | 19 |
| Fc1cc2cc(c1)-c1ccnc(n1)Nc1ccc(OCCN3CCCC3)c(c1)COCC=CCOC2 (mixture of isomers) | 36 | – | 380 | 24 | 2000 | 2.61 | 8 |
| C1=CCOCc2cc(ccc2N2CCNCC2)Nc2nccc(n2)-c2cccc(c2)COC1 (mixture of isomers) | 140 | 1600 | 2500 | 83 | 3400 | 8.79 | 49 |
| CC(=O)N1CCN(c2ccc3cc2COCC=CCOCc2cccc(c2)-c2ccnc(n2)N3)CC1 (mixture of isomers) | 110 | 6000 | 2800 | 120 | 6200 | – | 38 |
| CCN(CC)CCC(=O)Nc1cc2cc(c1)Nc1nccc(n1)-c1cccc(c1)COCC=CCOC2 (mixture of isomers) | 18 | 390 | 1900 | 44 | 400 | – | 78 |
| CCS(=O)(=O)N1CCN(c2ccc3cc2COCC=CCOCc2cccc(c2)-c2ccnc(n2)N3)CC1 (mixture of isomers) | 140 | > 10000 | > 10000 | 150 | > 10000 | – | 150 |
| COc1ccc2cc1-c1ccnc(n1)Nc1ccc(OCCN3CCCC3)c(c1)COCC=CCOC2 | 620 | 7200 | 4900 | 330 | > 10000 | – | 12 |
| COc1cc2cc(c1OCCN1CCCC1)COCC=CCOCc1cccc(c1)-c1ccnc(n1)N2 (mixture of isomers) | 170 | – | 1700 | 36 | 3400 | 154 | 6 |
| COc1ccc2cc1COCC=CCOc1cccc(c1)-c1ccnc(n1)N2 (mixture of isomers) | 120 | – | 5800 | 260 | 360 | < 10 | 78 |
| C1=CCCOc2cccc(c2)-c2ccnc(n2)Nc2cccc(c2)OCC1 | 5200 | > 10000 | > 10000 | 1200 | > 10000 | – | 1100 |
